Measured values: ChEMBL document CHEMBL1157313, “Metabolites from the marine-derived fungus Chromocleista sp. isolated from a deep-water sediment sample collected in the Gulf of Mexico” (2006)
≈ marks a conversion by molar mass, not a printed value. Calls of active or inactive are those of the source. The rule behind the calls is not given here.

How the values were obtained:
Candida albicans [1] = experiment: Antifungal activity against Candida albicans ATCC 44506 up to 50 ug/mL after 18 hrs by broth microdilution method; type: functional, organism-based
In short: (§1)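 MIC by standard broth microdilution with Sabouraud dextrose broth as growth medium; plates incubated 18 h at 37 °C.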

Staphylococcus aureus = experiment: Antibacterial activity against Staphylococcus aureus ATCC 29213 at 50 ug/mL after 18 hrs by broth microdilution technique; type: functional, organism-based
In short: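 MIC by standard broth microdilution in cation-supplemented Mueller-Hinton broth; plates incubated 18 h at 37 °C; tested at 50 µg/mL.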

P388 = experiment: Cytotoxicity against mouse P388 cells at 5 ug/mL after 45 hrs by MTT assay; type: functional, cell-based
In short: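 Murine leukemia cells incubated 45 h with compound at 5 µg/mL in 96-well plates; cytotoxicity read spectrophotometrically using MTT.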

A549 = experiment: Cytotoxicity against human A549 cells at 5 ug/mL after 72 hrs by MTT assay; type: functional, cell-based
In short: (§2)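 Cells exposed to compound at 5 µg/mL for 72 h in 96-well format; viability read spectrophotometrically with MTT.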

PANC-1 = experiment: Cytotoxicity against human PANC1 cells at 5 ug/mL after 72 hrs by MTT assay; type: functional, cell-based; in short: as §2
NCI/ADR-RES = experiment: Cytotoxicity against human NCI-ADR-RES cells at 5 ug/mL after 72 hrs by MTT assay; type: functional, cell-based; in short: as §2
Candida albicans [2] = experiment: Antifungal activity against Candida albicans ATCC 44506 after 18 hrs by broth microdilution method; type: functional; conditions: ATCC 44506, 18 h; in short: as §1

MIC (Candida albicans [2]) [µg/mL]	Compound	Activity (Candida albicans [1])	Activity (Staphylococcus aureus)	Activity (P388)	Activity (A549)	Activity (PANC-1)	Activity (NCI/ADR-RES)
	O=C1[C@H](Cc2ccccc2)NC(=O)[C@]2(O)CCCN12	inactive	inactive	inactive	inactive	inactive	inactive
	O=C1[C@H](Cc2ccccc2)NC(=O)[C@@]2(O)CCCN12	inactive	inactive	inactive	inactive	inactive	inactive
	O=C1N[C@@H](Cc2ccccc2)C(=O)N2CCC=C12	inactive	inactive	inactive	inactive	inactive	inactive
25 (≈ 108 µM)	O=C1C(O)=C(c2ccc(O)cc2)[C@@H]2CCCN12		inactive	inactive	inactive	inactive	inactive
